Rows were chosen to be rich in hits. Some 1.9% of all compounds tested hit in one or more screens of this group.
Rin1-Abl PPI inh: inhibitors of human Rin1-Abl protein interaction; P00519+Q13671; TR-FRET Rin1/Abl binding, biochemical; inhibition, % at 7.35 µM; 360,000 compounds, 0.4% hits; in the data active means inhibition above about 5%, passing the limit was not always enough
UHRF1 binding: UHRF1 methyl-DNA binding inhibition; inhibition, % at 4.4 µM; AID 687016; UHRF1 binding to methylated oligo, TR-FRET; 370,000 compounds, 0.75% hits; in the data active means inhibition above about 21%;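 further: UHRF1 SRA domain binding a hemimethylated CpG hairpin DNA probe; 0% = median of test compound wells and 100% = reference inhibitor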
MBD2 inh: MBD2-methylated oligo binding inhibition; TR-FRET, MBD2 binding to methylated oligonucleotide; inhibition, % at 4.4 µM; AID 686964; Q9UBB5; 370,000 compounds, 0.31% hits; in the data active means inhibition above about 13%
TDP2 absorb: TDP2 (human) inhibition, absorbance primary screen; O95551; AID 720702; recombinant TDP2, T5PNP hydrolysis, p-nitrophenol absorbance 415 nm; 370,000 compounds, 0.34% hits; inhibition, % at 12.8 µM;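 active means inhibition above the mean of all tested compounds plus 3 SD, set per campaign, cut at about 25% in these data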;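 further: 0% = DMSO with enzyme and 100% = buffer with substrate but no TDP2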
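test system = human TDP2 enzyme | input = TDP2 enzyme at 120 nM final | medium = 50 mM Tris-HCl pH 7.5 with Mg2+, KCl, DTT, BSA | also added = T5PNP substrate, 5 mM | times = 2 h at 37 °C | technique = epi absorbance | benchmarks = high control without enzyme, low control DMSO plus TDP2 | replication = each compound tested once, singlicate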
LEDGF integ inh: blocks HIV-1 LEDGF/p75-dependent DNA integration. TR-FRET IN-LEDGF/p75 DNA integration, Eu/Cy5. inhibition, % at 3.7 µM. 370,000 compounds, 0.64% hits;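 active means inhibition above the screen-wide mean plus 3 SD, cut at about 13% in these data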;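 further: signal is the Cy5 over europium emission ratio at 671 and 618 nm; 0% = plate median of compound wells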
IN multimer act: activates HIV-1 integrase multimerization in LEDGF counter-screen | 2,000 compounds, 17% hits | activation, % at 7.7 µM | TR-FRET HIV-1 integrase multimerization, biochemical | shares compounds with LEDGF integ inh; in the data active means activation above about 8.9%
TRFRET interf: counter-screen for LEDGF/p75 integration inhibitors: TR-FRET optical interference; 2,000 tested, under 10 active; inhibition, % at 7.7 µM; AID 1053135; shares compounds with LEDGF integ inh; TR-FRET optical interference counterscreen, HIV-1 IN multimerization;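 active means inhibition above the mean over all tested compounds plus 3 SD, which no compound reached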;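 further: 0% = integrase with antibodies and DMSO and 100% = antibodies without integrase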
LEDGF integ conf: LEDGF/p75-dependent HIV-1 integration inhibition, confirmation; 2,000 compounds, 36% hits; inhibition, % at 3.7 µM; shares compounds with LEDGF integ inh; TR-FRET LEDGF/p75-dependent HIV-1 integration, biochemical; in the data active means inhibition above about 14%
An asterisk follows results filed as active.

Results for CC(C)C[C@H]1COc2cc(Br)ccc2S(=O)(=O)N1Cc1cn(Cc2ccc(Cl)cc2)nn1 ?
UHRF1 binding: -2; MBD2 inh: -1; TDP2 absorb: 0; LEDGF integ inh: 4

How did COc1ccc(-n2c(SCC(=O)N3CCCC3)nnc2-c2ccncc2)cc1 do in these assays?
UHRF1 binding: -1; MBD2 inh: 5; TDP2 absorb: 4; LEDGF integ inh: -2

What do the screens show for `CCN(C[C@H]1N[C@@](CC)(C(=O)OC)[C@H]2C(=O)N(Cc3ccccc3)C(=O)[C@@H]12)C(=O)Nc1ccc(C(F)(F)F)cc1`?
Rin1-Abl PPI inh: 0; UHRF1 binding: 1; MBD2 inh: 3; TDP2 absorb: 2; LEDGF integ inh: 66*; IN multimer act: -2; TRFRET interf: 10; LEDGF integ conf: -5

How did [C-]#[N+][C@H](O[C@@H]1O[C@H](CO)[C@@H](O)[C@H](O)[C@H]1O)c1ccccc1 do in these assays?
Rin1-Abl PPI inh: -2; UHRF1 binding: -1; MBD2 inh: -2; TDP2 absorb: 0; LEDGF integ inh: -5

What do the screens show for `COc1cc(-c2cc(=O)c3c(O)c(OC)c(OC)c(O)c3o2)ccc1O`?
Rin1-Abl PPI inh: 8; UHRF1 binding: -3; MBD2 inh: -1; TDP2 absorb: 1; LEDGF integ inh: 25*; IN multimer act: 27*; TRFRET interf: -136; LEDGF integ conf: 22*

What do the screens show for `S=C(Nc1ccccc1I)OC1CCC12CCC(c1ccccc1)CC2` (configuration not stated)?
UHRF1 binding: 3; MBD2 inh: -2; TDP2 absorb: -10; LEDGF integ inh: 0

Results for NC(c1csc(Nc2ccccn2)n1)c1ccccc1Cl (configuration not stated) ?
Rin1-Abl PPI inh: -3; UHRF1 binding: -5; MBD2 inh: -5; TDP2 absorb: -9; LEDGF integ inh: 15*; IN multimer act: -1; TRFRET interf: 7; LEDGF integ conf: -7

Results for O=C(CSc1nc2ccccc2n1Cc1ccccc1)NN=Cc1c[nH]c2ccccc12 ?
UHRF1 binding: -3; MBD2 inh: 2; TDP2 absorb: 0; LEDGF integ inh: -1

Results for Cc1cccc[n+]1CCCCCCCCCC[n+]1ccccc1C ?
Rin1-Abl PPI inh: -1; UHRF1 binding: -2; MBD2 inh: 4; TDP2 absorb: 14; LEDGF integ inh: 21*; IN multimer act: 0; TRFRET interf: 0; LEDGF integ conf: -4

What do the screens show for `CC(C)(C)Nc1nc(C(N)=O)nc(N2CCOCC2)n1`?
Rin1-Abl PPI inh: -4; UHRF1 binding: 2; MBD2 inh: -1; TDP2 absorb: -11; LEDGF integ inh: 5

How did CN(C)/C=N/c1ncn(-c2ncc(C(F)(F)F)cc2Cl)n1 do in these assays?
Rin1-Abl PPI inh: 1; UHRF1 binding: -1; MBD2 inh: -5; TDP2 absorb: 4; LEDGF integ inh: 17*; IN multimer act: 1; TRFRET interf: -5; LEDGF integ conf: -6

Results for COc1ccc(CNc2nc3ccccc3s2)cc1OC ?
Rin1-Abl PPI inh: -5; UHRF1 binding: 1; MBD2 inh: 0; TDP2 absorb: 8; LEDGF integ inh: -3

How did CCN(C(=O)COC(=O)c1ccc(Sc2ncn[nH]2)c([N+](=O)[O-])c1)c1ccccc1 do in these assays?
UHRF1 binding: 0; MBD2 inh: 1; TDP2 absorb: 1; LEDGF integ inh: 0

What do the screens show for `Fc1ccc(-c2n[nH]c(=S)n2N=Cc2ccc(-c3ccccc3)cc2)cc1`?
UHRF1 binding: 4; MBD2 inh: -1; TDP2 absorb: 10; LEDGF integ inh: -4

What do the screens show for `O=C(O)c1ccc(N/N=C/c2ccc(-c3cccc(Cl)c3)o2)cc1`?
Rin1-Abl PPI inh: 0; UHRF1 binding: -1; MBD2 inh: 0; TDP2 absorb: 0; LEDGF integ inh: 3

How did COC(=O)[C@]12C[C@H](CC(=O)N3CCSCC3)C(=O)N(Cc3ccc(Cl)cc3Cl)C1=C[C@H](C(C)C)O[C@@H]2C1CC1 do in these assays?
UHRF1 binding: -3; MBD2 inh: -7; TDP2 absorb: 11; LEDGF integ inh: 0

Results for C/C=C(\C)CN1CCCC(CO)(Cc2ccccc2)C1 (configuration not stated) ?
Rin1-Abl PPI inh: 3; UHRF1 binding: 1; MBD2 inh: -5; TDP2 absorb: -11; LEDGF integ inh: 14*; IN multimer act: 1; TRFRET interf: -3; LEDGF integ conf: 1

Results for COc1ccc(Cn2ccc3ccc(-c4ccc5ccn(Cc6ccc(F)cc6)c5c4)cc32)cc1 ?
UHRF1 binding: 0; MBD2 inh: 1; TDP2 absorb: 8; LEDGF integ inh: -1

Results for O=c1cc(C(F)(F)F)nc(-n2[nH]c3c(c2=O)CCCC3)[nH]1 ?
Rin1-Abl PPI inh: 0; UHRF1 binding: 1; MBD2 inh: 2; TDP2 absorb: -6; LEDGF integ inh: 17*; IN multimer act: 3; TRFRET interf: -10; LEDGF integ conf: -11

How did CCCCCC(=O)NC1CCCCN(Cc2ccccc2C)C1=O (configuration not stated) do in these assays?
UHRF1 binding: 0; MBD2 inh: -4; TDP2 absorb: -3; LEDGF integ inh: 7

What do the screens show for `Cc1ccsc1/C=C/C1=Cc2c(sc(NC(=O)CSc3n[nH]c(N)n3)c2C#N)C(C)(C)C1`?
Rin1-Abl PPI inh: -2; UHRF1 binding: 8; MBD2 inh: -6; TDP2 absorb: 0; LEDGF integ inh: 18*; IN multimer act: 0; TRFRET interf: 1; LEDGF integ conf: 39*

How did CN(Cc1ccccc1)S(=O)(=O)c1cccc(C(=O)OCc2cccc(C(F)(F)F)c2)c1 do in these assays?
UHRF1 binding: 1; MBD2 inh: -3; TDP2 absorb: 4; LEDGF integ inh: 3

Results for COc1ccc(-c2cc3ncc(C(C)=O)c(C)n3n2)cc1 ?
Rin1-Abl PPI inh: 1; UHRF1 binding: 1; MBD2 inh: 1; TDP2 absorb: 1; LEDGF integ inh: 25*; IN multimer act: 0; TRFRET interf: 0; LEDGF integ conf: -1

What do the screens show for `COc1ccc(CC(=O)OC(C)CN2CCCCC2)cc1` (configuration not stated)?
Rin1-Abl PPI inh: 2; UHRF1 binding: 1; MBD2 inh: -5; TDP2 absorb: -8; LEDGF integ inh: 15*; IN multimer act: -1; TRFRET interf: 4; LEDGF integ conf: 3

Compound activity from PubChem BioAssay.
